Reference: the EternaBench riboswitch data

Tested on: MS2 coat protein
Assay: apparent Kd, MS2 coat protein; higher = weaker binding; RNA-MaP array; FMN 200 µM where present
Procedure, shortened: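 The apparent Kd is the median of filtered binding-curve fits, one per cluster, to green signal normalised to red-channel RNA signal and control-cluster median Fmax. The clusters were on Illumina sequencing chips, and stalled E. coli RNA polymerase had transcribed the designs on them. Titration used SNAP-549-labelled MS2 coat protein from 0.7 or 1.5 nM, doubling to 3 µM, without and then with constant ligand, in 100 mM Tris-HCl pH 7.5, 80 mM KCl, 4 mM MgCl2, BSA, DTT, yeast tRNA and Tween-20.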

[1] = designed as: OFF switch for flavin mononucleotide, no ligand
[2] = ligand present: flavin mononucleotide, designed as: OFF switch for flavin mononucleotide
[3] = designed as: ON switch for flavin mononucleotide, no ligand
[4] = ligand present: flavin mononucleotide, designed as: ON switch for flavin mononucleotide

Sequence | apparent Kd [1] | apparent Kd [2] | apparent Kd [3] | apparent Kd [4]
UUAGCAACAUGAGGAUCACCCAUGUAGGAUAUCGCUAUUGUAAUCAUGAAACAUGAUUACAAUAGCGAGAAGGACAUAUGCUGG | 22.4 nM | 19.5 nM |  | 
UUAGGCUGAAGAUCAAUUAAUUAACAUGAGGAUCACCCAUGUAAGGAUAUCAGCUCGAUUAGAGCUGAGAAGGUACAUGCAGCC | 110 nM | 565 nM |  | 
UUAUAUAGAGUGAGGAUAUGCUGGUCCUUGGAUCAGCAGAAGGCACAUGAGGAUCACCCAUGUAAAAUAAUAUU | 24.2 nM | 41.1 nM |  | 
UUAUCUUGUCAAGGAUAUGUUGUAUUGAUCUGAAAACAUGAGGAUCACCCAUGUAUACGGUGGGAACAGAAGGUGAAUGUAGAA |  | 721 nM |  | 
UUAUGAUAGAUAGGAUAUACAAUGGAUUAAGAAGUAGAAGGAUCAAGUGGGAAAUGAACAUGAGGAUCACCCAUGUAAUAGGUU |  |  | 127 nM | 83.5 nM
UUAUGGAUCACAGGAUAUCCAAGGGCGCGUCUGGCGCGCUCACAUGAGGAUCACCCAUGUCGAGUGGAGAAGGGUGGUUGACGG |  |  | 466 nM | 68.3 nM
UUAUUAAAUGUAGGAUAUGCAUAUUAUUAUUAUGCAGAAGGACAUGAGGAUCACCCAUGUAUAUUAUUAUUAUUUAUUAUAUAU | 44.8 nM | 65.6 nM |  | 
UUAUUAAGUGUGAGGAUAUGCUGGUCCUUGGAUCAGCAGAAGGCACAUGAGGAUCACCCAUGUACAAUAUUUUA | 39 nM | 230 nM |  | 
UUAUUAUAUGUAGGAUAUGCAUAUUAUUAUUGUGCAGAAGGACAUGAGGAUCACCCAUGUAUAUUAUUAUUAUAUAUUAUAUGU | 25.7 nM | 30.2 nM |  | 
UUAUUAUAUGUAGGAUAUGCAUAUUGUUGUUAUGCAGAAGGACAUGAGGAUCACCCAUGUGUAUUAUUGUUAUAUAUUAUAUAU | 21.5 nM | 31.2 nM |  | 
UUAUUAUUUAUAGGAUAUUGAUGUUUGCUAGUACAAGAAGGAUAAACAUGAGGAUCACCCAUGUAGUUUAAGGUUAGUUUGUUU |  |  | 38.1 nM | 39.4 nM
UUAUUCUAUAUAGGAUAUUGAUGUAAUUUAUUUCAAGAAGGAUAUACAUGAGGAUCACCCAUGUUGGAUAGGGUUAGUUUGUUU |  |  | 81.1 nM | 91.1 nM
UUAUUUUUACAGAAGGUUUAAUAAUAUGUAUGAGAAGGAUAUGUAACAUGAGGAUCACCCAUGUUUUAUUUAUAUGAGGAUCAU |  | 9.31 nM |  | 
UUCAAGUUGCGAGGAUAUCGUGUUAACAUGAGGAUCACCCAUGUAAAGGUUUAUUAAUUAAUCUUCGAGAAGGCGCUUAAUGUA |  |  | 29.3 nM | 19.5 nM
UUCAUCAAUGAAGGAUAUCUAUGUCCAACAUGAGGAUCACCCAUGUUGAGGAUCACCUAUGUAUAGGAGAAGGUUAAUAUAACU |  |  | 7.32 nM | 6.28 nM
UUCCAGCUUGUCAGGAUAUACUUAGGGUAAUCAGAGUAGAAGGGACAUGAGGAUCACCCAUGUGACGCUUGAGC | 65.2 nM | 118 nM |  | 
UUCCGGCGUGUAGGAUAUGGAUCCGAUUAGGAUCCAGAAGGACAUGAGGAUCACCCAUGUACAUGUAAACAGUCAUCACCGGAG | 7.36 nM | 11.4 nM |  | 
UUCCUACAUGAGGAUCACCCAUGUCAGGAUAUGUAGACGCAAAUUUACGAUUUGCGGAAUAGAAGGGACGUGAC | 24.1 nM | 25.9 nM |  | 
UUCCUGUCAGGAUAUGACUAGAGGCACGAAAGUGUGUUUAGUUAGAAGGGACAUGAGGAUCACCCAUGUAGUCC | 23.3 nM | 36.2 nM |  | 
UUCUGUGUGUGCUAGGGCUGCACAUGAGGAUCACCCAUGUACAGAAGGUGGACACGCACUGUGGCCAAGGAUAUGUAACAUGUU | 11.2 nM | 36.2 nM |  | 
UUCUUGGCAGGAUAUGCUUUUUUAGACAUGAGGAUCACCCAUGUGAUGAUUAUUGGUUUUGCAGAAGGGCCUUAAU | 53.6 nM | 87.5 nM |  | 
UUCUUGGCAGGAUAUGCUUUUUUAGACAUGAGGAUCACCCAUGUGUUUAUUUUUUUUUUUGCAGAAGGGCCUUAAU | 16.4 nM | 19.5 nM |  | 
UUCUUGUGAGGAUAUCAGUAGUAAAUAAAUAAAAUUACUACUGAGAAGGCACAUGAGGAUCACCCAUGUUCCUU | 14.6 nM | 32.9 nM |  | 
UUGAAGUCAUCAGGAUAUAGUAUAAAAGACAUAUAUUUUUUCAAACAUGAGGAUCACCCAUGUCGCUAGAAGGGAUUAUAGAUU | 47.3 nM | 41.3 nM |  | 
UUGAGGUCAGGAUAUGCAUGGCGGGACUUGCGUCGUGGCGUGGAGAAGGGACAUGAGGAUCACCCAUGUGGAGU | 93.1 nM | 53.4 nM |  | 
UUGAUGUCAUCAGGAUAUAGUAUUUAAGACAUAUCUUCUUUCAAACAUGAGGAUCACCCAUGUCGCUAGAAGGGAUGAAUGAUU | 16.6 nM | 14.4 nM |  | 
UUGAUUAUACAAGGAUAUCAAUUGUAAUUAAGACUUACAUGAGGAUCACCCAUGUUAAUAUUUUUUGAGAAGGUGUAUUUUCAG |  |  | 25.4 nM | 21.9 nM
UUGAUUUUGUAAGGAUAUACUCUGUGAUGAAGAGUAGAAGGUACUUACAUGAGGAUCACCCAUGUUUAACGAGAUACUAAUCGU |  |  | 62.8 nM | 31.3 nM

Sequence | apparent Kd [1] | apparent Kd [2] | apparent Kd [3] | apparent Kd [4]
UUGCCUCGGAACAUGAGGAUCACCCAUGUGCUGCGGGCAACGUAGGAUAUGAUGGUACGCUACCAUCAGAAGGAUGAUGGUACC |  |  | 4.98 nM | 5.29 nM
UUGCGGUAGGAGAAGGACAGAGGCGGAAACACAAACAUGAGGAUCACCCAUGUAGGAUAUCCUACCUAACGCGGACUCCUCCAG | 6.3 nM | 8.88 nM |  | 
UUGCGGUAGGAGAAGGACAGAGGCGGAAACACAUACAUGAGGAUCACCCAUGUAGGAUAUCCUACCUAACGCGGACUCCUCCAG | 5.85 nM | 6.43 nM |  | 
UUGCGGUCAGGAUAUGCAUGGCGGGACUUGCGUCGUGGCGUGGAGAAGGGACAUGAGGAUCACCCAUGUGGAGG | 97.1 nM | 99.3 nM |  | 
UUGCUCGUGUGAGGAUAUGCCGCCGUUUCGGCUGCAGAAGGUACUAUAAUACAUGAGGAUCACCCAUGUCUCUGUUGUUUCGUG |  |  | 27.6 nM | 27.1 nM
UUGGACAGCUAGAGCUGUUAAGUACAUGAGGAUCACCCAUGUCAGGAUAUCCUUCCGCAAUGCGAGGAGAAGGGACAGGGUCCC | 64.7 nM | 149 nM |  | 
UUGGACCUAGGAUAUACAUGAGGAUCACCCAUGUUGGCGCACGCCCACCUGGACCCGAGUAGAAGGAGGAAAAU | 26.1 nM | 78.4 nM |  | 
UUGGACGUAGUAGGAUAUGUAGGAUAUUCCUACAUGAGGAUCACCCAUGUUGACAUGGAAGAAGGACAGAAGGACGAUGUCCAU |  |  | 405 nM | 5.06 nM
UUGGACGUCGUAGGAUAUGUAGGAUACUCCUACAUGAGGAUCACCCAUGUUGACAUGGAGGAAGGACAGAAGGACGGUGUCCAU |  |  | 25.8 nM | 6.46 nM
UUGGACGUCGUAGGAUAUGUAGGAUAGUCCUACAUGAGGAUCACCCAUGUUGACAUGGAAGAAGGACAGAAGGACGAUGUCCAU |  |  | 553 nM | 35.4 nM
UUGGACGUCGUAGGAUAUGUAGGAUAUUCCUACAUGAGGAUCACCCAUGUUGACAUGGAAGAACGACAGAAGGACGAUGUCCAU |  |  | 130 nM | 7.46 nM
UUGGACGUCGUAGGAUAUGUAGGAUAUUCCUACAUGAGGAUCACCCAUGUUGACAUGGAAGAAGGACAGAACGACGAUGUCCAU |  |  | 172 nM | 6.07 nM
UUGGACGUCGUAGGAUAUGUAGGAUAUUCCUACAUGAGGAUCACCCAUGUUGACAUGGAAGAAGGACAGAAGGACGACGUCCAU |  |  | 173 nM | 4.59 nM
UUGGACGUCGUAGGAUAUGUAGGAUAUUCCUACAUGAGGAUCACCCAUGUUGACAUGGAAGAAGGACAUAAGGACGAUGUCCAU |  |  | 27.4 nM | 4.15 nM
UUGGACGUCGUAGGAUAUGUAGGAUAUUCCUACAUGAGGAUCACCCAUGUUGACAUGGAAGGAGGACAGAAGGACGAUGUCCAU |  |  | 524 nM | 23.3 nM
UUGGACGUCGUAGGAUAUGUAGGAUAUUCCUACAUGAGGAUCACCCAUGUUGACAUGGAAGUAGGACAGAAGGACGAUGUCCAU |  |  | 497 nM | 23.1 nM
UUGGACGUCGUAGGUUAUGUAGGAUAUUCCUACAUGAGGAUCACCCAUGUUGACAUGGAAGAAGGACAGAAGGACGAUGUCCAU |  |  | 205 nM | 3.92 nM
UUGGCGACGUAGAAGGGUGACAUGAGGAUCACCCAUGUGCCGAUAUUCCUCGAGAUAUGUCGGCCACAGGAUAUACGUGCCAUC |  |  | 51.8 nM | 98.6 nM
UUGGGAUGCAAGAAGGGUGACAUGAGGAUCACCCAUGUGUUGUGAAGUCUCGAGAUUUUAUGACCAUAGGAUAUUGCACCGAAC |  |  | 31.6 nM | 21.6 nM
UUGUGGGAGCAGGAUAUCUUAUUUUGGUUUUGUGGAGAAGGGCUGACAUGAGGAUCACCCAUGUGGUCCUAGAU | 21.7 nM | 36.5 nM |  | 
UUGUUAAGAGGAUAUACAUGAGGAUCACCCAUGUGAGAAGUCCAGGGCGUAUUUUCUUGUAGAAGGUUUAGCCC | 25.1 nM | 15.8 nM |  | 
UUGUUAGGGAGAGGAUAUUGACAUGAGGAUCACCCAUGUACUUGGGAGUGUUUACUGAAUUCUCACGAGAAGGCUUACAAAUUU | 175 nM | 147 nM |  | 
UUGUUAUAUGUAGGAUAUGCAUAUUAUUAUUGUGCAGAAGGACAUGAGGAUCACCCAUGUAUAUUAUUAUUAUAUAUUAUAUAU | 31.4 nM | 46 nM |  | 
UUGUUAUAUGUAGGAUAUGCAUAUUGUUGUUAUGCAGAAGGACAUGAGGAUCACCCAUGUAUAUUAUUGUUAUAUAUUGUAUAU | 25.4 nM | 34.6 nM |  | 
UUGUUAUGUGUAGGAUAUGCAUAUUAUUAUUAUGCAGAAGGACAUGAGGAUCACCCAUGUGUAUUAUUAUUAUAUAUUAUAUAU | 23.9 nM | 35.9 nM |  | 
UUUAAGGAAGGAUAUACAAUAUAAAUAAUAUCCUCAUUAUUACAUGAGGAUCACCCAUGUAGAAGGUCCAAUUU | 118 nM | 368 nM |  | 
UUUAAGUCAGGAUAUCGUUAAUUUAAUAAAUUAUUUUAAUUCGAGAAGGGACAUGAGGAUCACCCAUGUAAUUU | 33.2 nM | 48.6 nM |  | 
